# Measured values: ChEMBL document CHEMBL4316593 (Eur J Med Chem, 2019)
# Active and inactive are the calls of the source. The calls are words filed in the database; no cut-off is given here.
# Assays:
# [1] = system: U-87 MG; assay: Cytotoxicity against human U87 cells assessed as reduction in cell proliferation at 100 uM measured after 48 hrs by trypan blue dye-based cell counting analysis; assay type: functional; details: U-87MG ATCC
# Method in brief: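 Trypan blue viability assay. U87 (MEM, 10% FBS) or LN229 (DMEM, 5% FBS) cells were treated for 48hrs. Screening used 100 μM; the dose-response used 100, 75, 50, 25 and 10 μM. Cells were pelleted at 1200 rpm and live/dead cells counted by automated counter. Mortality % was taken relative to the DMSO control, and IC₅₀ derived from the dose-response curve. Cisplatin served as positive control.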
# [2] = system: LN-229; assay: Cytotoxicity against human LN229 cells assessed as reduction in cell proliferation measured after 48 hrs by trypan blue dye-based cell counting analysis; details: LN-229, 48 h
# [3] = system: U-87 MG; assay: Cell cycle arrest in human U87 cells assessed as accumulation at S-phase at cytotoxic IC50 measured after 48 hrs by propidium iodide staining based fluorescence cell imaging analysis (reference value: 19.2%); assay type: functional, U-87MG ATCC
# Method in brief: (§1)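 Cell cycle by PI staining. Cells seeded at 1×10^6 and grown overnight at 37°C, 5% CO₂, then exposed for 48hrs at their IC₅₀ concentration, with DMSO and cisplatin controls. Cells were trypsinized, washed in cold PBS and fixed in 70% ethanol at 4°C for 30 min. They were stained with PI in Triton X-100/RNase for 15 min at 37°C and imaged by fluorescence microscopy. Reported as mean ± S.E.M of triplicates.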
# [4] = system: LN-229; assay: Cell cycle arrest in human LN229 cells assessed as increase in accumulation at G1-phase at cytotoxic IC50 measured after 48 hrs by propidium iodide staining based fluorescence cell imaging analysis; assay type: functional; method in brief: as §1
# [5] = system: U-87 MG; assay: Cell cycle arrest in human U87 cells assessed as change in MDM2 gene expression at cytotoxic IC50 measured after 48 hrs […] relative to control; assay type: functional, U-87MG ATCC
# Method in brief: (§2)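 U87 expression profiling. Cells incubated 48hrs at 37°C, 5% CO₂ with the IC₅₀ concentration, alongside a cisplatin and an untreated control, in triplicate. RNA was isolated by one common protocol and profiled. DEGs were called with DESeq2 (q < 0.05, fold change > 1.5) and expressed as fold change versus untreated.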
# [6] = system: U-87 MG; assay: Cell cycle arrest in human U87 cells assessed as change in CDK6 gene expression at cytotoxic IC50 measured after 48 hrs […] relative to control; assay type: functional, U-87MG ATCC; method in brief: as §2
# [7] = system: U-87 MG; assay: Induction of DNA damage in human U87 cells assessed as change in BAX gene expression at cytotoxic IC50 measured after 48 hrs […] relative to control; assay type: functional, U-87MG ATCC; method in brief: as §2
# [8] = system: U-87 MG; assay: Induction of DNA damage in human U87 cells assessed as change in PLK3 gene expression at cytotoxic IC50 measured after 48 hrs […] relative to control; assay type: functional, U-87MG ATCC; method in brief: as §2
# [9] = system: U-87 MG; assay: Induction of apoptosis in human U87 cells assessed as change in ITPR2 gene expression at cytotoxic IC50 measured after 48 hrs […] relative to control; assay type: functional, U-87MG ATCC
# Method in brief: (§3)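 U87 cells grown in MEM with 10% FBS at 37°C, 5% CO2. Cells exposed to IC50 of test compound for 48 hrs, alongside untreated and cisplatin controls, each condition in triplicate. RNA isolated and profiled; differential expression called with DESeq2 (q-value < 0.05, fold change > 1.5), fold change versus untreated.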
# [10] = system: U-87 MG; assay: Induction of apoptosis in human U87 cells assessed as change in PMAIP1 gene expression at cytotoxic IC50 measured after 48 hrs […] relative to control; assay type: functional, U-87MG ATCC; method in brief: as §3
# [11] = system: LN-229; assay: Induction of apoptosis in human LN229 cells assessed as decrease in caspase-3/7 activation at cytotoxic IC50 measured after 5 hrs by caspase-glo 3/7 luminescence assay relative to control; assay type: functional; parameters: scale not given: the % may be the effect or the level left
# Method in brief: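 Cells grown overnight in 96-well format, then given IC50 for 5 hrs at 37°C, 5% CO2, with negative, positive and blank (medium+DMSO+dye) wells. Equilibrated 30 min at room temperature, Caspase-Glo 3/7 reagent added 1:1 in the dark, luminescence read at 1 hr. Fold change = (test−blank)/(control−blank). Triplicate measurements, at least two independent experiments.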
# [12] = Inhibition of RTK/PI3K/AKT/mTOR signaling in human U87 cells assessed as down regulation of TAF13 gene expression at cytotoxic IC50 measured after 48 hrs relative to control; assay type: cell-based; details: U-87MG ATCC
# Method in brief: (§4)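 Cells were exposed for 48hrs at 37°C in humidified 5% CO₂ to the compound at its previously determined IC₅₀, with Cisplatin at its IC₅₀ and an untreated negative control alongside. Each condition was run in triplicate. RNA was isolated from all samples by the same protocol. Genes were called differentially expressed by DESeq2 at q-value < 0.05 and fold change > 1.5.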
# [13] = Inhibition of RTK/PI3K/AKT/mTOR signaling in human U87 cells assessed as down regulation of KIF1BP gene expression at cytotoxic IC50 measured after 48 hrs relative to control; assay type: cell-based; details: U-87MG ATCC; method in brief: as §3
# [14] = Inhibition of RTK/PI3K/AKT/mTOR signaling in human U87 cells assessed as down regulation of PHIP gene expression at cytotoxic IC50 measured after 48 hrs relative to control; assay type: cell-based; details: U-87MG ATCC; method in brief: as §4
# [15] = Inhibition of RTK/PI3K/AKT/mTOR signaling in human U87 cells assessed as down regulation of CMTM3 gene expression at cytotoxic IC50 measured after 48 hrs relative to control; assay type: cell-based; details: U-87MG ATCC; method in brief: as §3
# [16] = Inhibition of RTK/PI3K/AKT/mTOR signaling in human U87 cells assessed as down regulation of NFIL3 gene expression at cytotoxic IC50 measured after 48 hrs relative to control; assay type: cell-based; details: U-87MG ATCC; method in brief: as §4
# [17] = Inhibition of RTK/PI3K/AKT/mTOR signaling in human U87 cells assessed as down regulation of XPO6 gene expression at cytotoxic IC50 measured after 48 hrs relative to control; assay type: cell-based; details: U-87MG ATCC; method in brief: as §4
# [18] = Inhibition of RTK/PI3K/AKT/mTOR signaling in human U87 cells assessed as up regulation of ZNF395 gene expression at cytotoxic IC50 measured after 48 hrs relative to control; assay type: cell-based; details: U-87MG ATCC
# [19] = Inhibition of RTK/PI3K/AKT/mTOR signaling in human U87 cells assessed as up regulation of zinc finger protein 217 gene expression at cytotoxic IC50 measured after 48 hrs relative to control; assay type: cell-based; details: U-87MG ATCC
# [20] = Inhibition of RTK/PI3K/AKT/mTOR signaling in human U87 cells assessed as up regulation of solute carrier family 11 member 2 gene expression at cytotoxic IC50 measured after 48 hrs relative to control; assay type: cell-based; details: U-87MG ATCC
# [21] = Inhibition of RTK/PI3K/AKT/mTOR signaling in human U87 cells assessed as up regulation of ankyrin repeat domain 10 gene expression at cytotoxic IC50 measured after 48 hrs relative to control; assay type: cell-based; details: U-87MG ATCC
# [22] = Inhibition of RTK/PI3K/AKT/mTOR signaling in human U87 cells assessed as up regulation of WW domain containing transcription regulator 1 gene expression at cytotoxic IC50 measured after 48 hrs relative to control; assay type: cell-based; details: U-87MG ATCC
# [23] = Inhibition of RTK/PI3K/AKT/mTOR signaling in human U87 cells assessed as up regulation of proline-serine-threonine phosphatase interacting protein 2 gene expression at cytotoxic IC50 measured after 48 hrs relative to control; assay type: cell-based; details: U-87MG ATCC
# [24] = Inhibition of RTK/PI3K/AKT/mTOR signaling in human U87 cells assessed as up regulation of AHNAK2 gene expression at cytotoxic IC50 measured after 48 hrs relative to control; assay type: cell-based; details: U-87MG ATCC; method in brief: as §4
smiles,measurement,setting,value
CC(=O)C(=NNc1ccccc1C#N)C(C)=O,Activity,[1],Active
same,IC50,[2],87 µM
same,Activity,[3],2.8%
same,Activity,[4],Active
same,fold change (FC),[5],1.471
same,fold change (FC),[6],-1.311
same,fold change (FC),[7],2.512
same,fold change (FC),[8],1.714
same,log2FC,[9],-3.745
same,log2FC,[10],1.102
same,Activity,[11],36.1%
same,log2FC,[12],-1.05
same,log2FC,[13],-0.96
same,log2FC,[14],-0.753
same,log2FC,[15],-0.716
same,log2FC,[16],-0.44
same,log2FC,[17],-0.363
same,log2FC,[18],1.89
same,log2FC,[19],1.37
same,log2FC,[20],1.18
same,log2FC,[21],1.12
same,log2FC,[22],0.981
same,log2FC,[23],0.785
same,log2FC,[24],0.621
